Test results as given in ChEMBL document CHEMBL2021777 (J Med Chem, 2012).
Activity calls are given as the source filed them. The rule behind the calls is not given here.

How the values were obtained:
[1] = target: T1, Neuronal acetylcholine receptor; alpha4/beta2 (Homo sapiens, UniProt P17787+P43681); experiment: Antagonist activity at human high sensitive and low sensitive alpha4beta2 nAChR expressed in SH-EP1 cells assessed as inhibition of carbamylcholine induced 86Rb+ ion efflux preincubated for 10 mins prior to carbamylcholine-induction measured after 5 mins by flip-plate technique relative to control; assay type: functional, cell-based
T1 sequence (P17787 whole entry): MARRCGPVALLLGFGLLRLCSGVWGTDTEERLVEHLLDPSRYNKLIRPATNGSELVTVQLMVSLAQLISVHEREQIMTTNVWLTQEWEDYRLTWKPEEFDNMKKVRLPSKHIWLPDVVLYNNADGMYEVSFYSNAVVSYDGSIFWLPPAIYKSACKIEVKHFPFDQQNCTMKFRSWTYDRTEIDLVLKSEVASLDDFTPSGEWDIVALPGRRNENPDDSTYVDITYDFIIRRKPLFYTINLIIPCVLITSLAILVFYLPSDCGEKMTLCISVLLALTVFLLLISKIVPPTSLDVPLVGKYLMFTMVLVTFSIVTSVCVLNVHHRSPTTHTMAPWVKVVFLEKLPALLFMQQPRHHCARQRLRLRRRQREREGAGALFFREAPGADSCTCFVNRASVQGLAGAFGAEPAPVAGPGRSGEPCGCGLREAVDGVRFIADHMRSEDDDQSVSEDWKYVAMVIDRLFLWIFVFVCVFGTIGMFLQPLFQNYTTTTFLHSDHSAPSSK
T1 sequence (P43681 whole entry): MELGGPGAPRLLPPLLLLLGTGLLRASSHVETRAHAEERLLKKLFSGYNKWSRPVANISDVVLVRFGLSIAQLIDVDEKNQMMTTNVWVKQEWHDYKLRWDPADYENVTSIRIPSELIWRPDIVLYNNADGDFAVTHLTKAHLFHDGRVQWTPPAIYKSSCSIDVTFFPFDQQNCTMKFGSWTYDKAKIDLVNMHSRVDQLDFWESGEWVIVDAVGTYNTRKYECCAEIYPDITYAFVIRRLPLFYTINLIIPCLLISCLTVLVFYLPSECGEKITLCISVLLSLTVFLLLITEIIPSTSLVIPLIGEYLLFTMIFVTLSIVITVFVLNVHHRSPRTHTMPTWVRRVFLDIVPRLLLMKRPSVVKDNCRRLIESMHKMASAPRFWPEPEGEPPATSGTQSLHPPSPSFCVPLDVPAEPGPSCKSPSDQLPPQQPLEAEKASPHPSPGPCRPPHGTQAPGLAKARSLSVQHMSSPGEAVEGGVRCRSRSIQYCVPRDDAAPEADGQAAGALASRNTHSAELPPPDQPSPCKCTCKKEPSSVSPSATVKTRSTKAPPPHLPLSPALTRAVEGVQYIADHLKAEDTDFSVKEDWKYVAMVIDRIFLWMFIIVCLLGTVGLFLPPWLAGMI
Outline: (§1)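 SH-EP1 human epithelial cells stably transfected with separate human α4 and β2 subunit cDNAs express a mixed population of high-sensitivity (2:3 α4:β2) and low-sensitivity (3:2) α4β2-nAChRs. Cells were kept at low passage (1−26 from frozen stocks). Function was read as 86Rb+ ion flux.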

[2] = Displacement of [3H]Muscimol from GABA(A) at 10 uM
[3] = target: Histamine H1 receptor (Homo sapiens) (UniProt P35367); experiment: Displacement of [3H]Pyrilamine from H1 histamine receptor at 10 uM
Histamine H1 receptor (Homo sapiens), sequence (P35367 whole entry): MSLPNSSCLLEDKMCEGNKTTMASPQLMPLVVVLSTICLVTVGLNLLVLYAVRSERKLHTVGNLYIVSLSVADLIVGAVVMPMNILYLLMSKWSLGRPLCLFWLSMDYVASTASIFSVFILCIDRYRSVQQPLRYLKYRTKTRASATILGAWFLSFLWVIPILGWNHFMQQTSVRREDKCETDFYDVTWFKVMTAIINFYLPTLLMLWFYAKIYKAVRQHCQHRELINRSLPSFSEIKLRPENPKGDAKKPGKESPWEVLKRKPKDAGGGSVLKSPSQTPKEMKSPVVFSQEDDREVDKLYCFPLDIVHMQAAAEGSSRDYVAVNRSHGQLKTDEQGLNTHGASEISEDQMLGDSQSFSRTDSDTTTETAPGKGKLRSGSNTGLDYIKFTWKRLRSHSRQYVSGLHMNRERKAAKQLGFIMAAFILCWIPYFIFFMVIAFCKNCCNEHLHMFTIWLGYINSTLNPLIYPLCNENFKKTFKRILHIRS

[4] = target: Acetylcholine receptor; alpha1/beta1/delta/gamma (Homo sapiens) (UniProt P02708+P07510+P11230+Q07001); experiment: Agonist activity at human alpha1beta1gammadelta nAChR expressed in TE671/RD cells at 10 uM by 86Rb+ flux assay; assay type: functional, cell-based
Outline: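 Human clonal TE671/RD cells endogenously express muscle-type α1*-nAChRs (α1, β1, γ, δ). Cells were kept at low passage (1−26 from frozen stocks). Function was read as 86Rb+ efflux, with agonist and antagonist modes tested up to 10 μM.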

[5] = target: Neuronal acetylcholine receptor; alpha2/beta4 (Rattus norvegicus, UniProt P12389+P12392); experiment: Displacement of [3H] epibatidine from rat alpha2beta4 nAChR by beta scintillation counting; assay type: protein-complex assay
[6] = target: T2, Alpha-2B adrenergic receptor (Homo sapiens) (UniProt P18089); experiment: Displacement of [3H]Clonidine from alpha2B adrenergic receptor at 10 uM
T2 sequence (whole entry): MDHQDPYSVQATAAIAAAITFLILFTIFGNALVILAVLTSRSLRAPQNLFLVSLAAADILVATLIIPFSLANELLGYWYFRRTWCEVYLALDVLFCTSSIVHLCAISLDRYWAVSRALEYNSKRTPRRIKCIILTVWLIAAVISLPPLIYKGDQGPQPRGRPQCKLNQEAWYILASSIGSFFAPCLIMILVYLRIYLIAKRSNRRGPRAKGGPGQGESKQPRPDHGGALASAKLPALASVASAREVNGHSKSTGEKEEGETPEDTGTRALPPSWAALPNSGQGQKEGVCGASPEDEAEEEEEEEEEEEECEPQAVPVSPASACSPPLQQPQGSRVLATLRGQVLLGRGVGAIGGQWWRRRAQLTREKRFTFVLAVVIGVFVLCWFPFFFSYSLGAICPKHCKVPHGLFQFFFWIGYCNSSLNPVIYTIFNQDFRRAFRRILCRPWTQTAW

[7] = target: Mu-type opioid receptor (Homo sapiens) (UniProt P35372); experiment: Displacement of [3H]DAMGO from mu opioid receptor at 10 uM
Mu-type opioid receptor (Homo sapiens), sequence (P35372 whole entry): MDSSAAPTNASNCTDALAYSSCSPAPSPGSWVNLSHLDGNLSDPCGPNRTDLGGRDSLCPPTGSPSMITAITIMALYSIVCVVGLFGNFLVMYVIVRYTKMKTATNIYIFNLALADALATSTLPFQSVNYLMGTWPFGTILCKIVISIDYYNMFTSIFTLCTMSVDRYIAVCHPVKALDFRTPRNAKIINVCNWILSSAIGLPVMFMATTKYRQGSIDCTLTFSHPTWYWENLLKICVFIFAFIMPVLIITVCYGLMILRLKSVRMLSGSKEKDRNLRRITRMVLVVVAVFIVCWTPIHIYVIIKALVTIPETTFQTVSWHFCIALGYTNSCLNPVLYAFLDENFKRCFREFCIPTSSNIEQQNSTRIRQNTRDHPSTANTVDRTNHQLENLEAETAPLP

Cytochrome P450 2D6 = Cytochrome P450 2D6 (Homo sapiens, UniProt P10635); experiment: Inhibition of CYP2D6 up to 10 uM; assay type: ADME
Outline: (§2)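 Percent inhibition of CYP isoforms (CYP1A, CYP2C9, CYP2C19, CYP2D6, CYP3A; CYP1A2 reported) with test compound at concentrations up to 10 μM.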

[8] = target: T1, Neuronal acetylcholine receptor; alpha4/beta2; experiment: Agonist activity at human alpha4beta2 nAChR expressed in SH-EP1 cells assessed as 86Rb+ ion efflux after 9.5 mins by flip-plate technique; assay type: functional, cell-based; outline: as §1
[9] = target: Sodium-dependent dopamine transporter (Homo sapiens) (UniProt Q01959); experiment: Displacement of [3H]WIN35428 from DAT at 10 uM
[10] = target: 5-hydroxytryptamine receptor 1E (Homo sapiens) (UniProt P28566); experiment: Displacement of [3H]5-HT from 5-HT1E at 10 uM
5-hydroxytryptamine receptor 1E (Homo sapiens), sequence (P28566 whole entry): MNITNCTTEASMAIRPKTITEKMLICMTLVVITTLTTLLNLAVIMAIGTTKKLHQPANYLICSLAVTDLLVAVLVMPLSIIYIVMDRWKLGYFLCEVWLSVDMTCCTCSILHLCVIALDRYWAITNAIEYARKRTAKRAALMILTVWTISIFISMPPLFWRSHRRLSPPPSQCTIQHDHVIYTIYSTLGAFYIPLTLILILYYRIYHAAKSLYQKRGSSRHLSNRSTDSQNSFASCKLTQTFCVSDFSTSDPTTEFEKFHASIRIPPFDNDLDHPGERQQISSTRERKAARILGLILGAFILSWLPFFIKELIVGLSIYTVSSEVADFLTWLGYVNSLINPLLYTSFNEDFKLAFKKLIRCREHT

[11] = target: D(1B) dopamine receptor (Homo sapiens) (UniProt P21918); experiment: Displacement of [3H][…] from D5 at 10 uM
[12] = Inhibition of CYP1A up to 10 uM; assay type: ADME; outline: as §2
[13] = target: T3, D(4) dopamine receptor (Homo sapiens) (UniProt P21917); experiment: Displacement of [3H]N-methylspiperone from D4 at 10 uM
T3 sequence (whole entry): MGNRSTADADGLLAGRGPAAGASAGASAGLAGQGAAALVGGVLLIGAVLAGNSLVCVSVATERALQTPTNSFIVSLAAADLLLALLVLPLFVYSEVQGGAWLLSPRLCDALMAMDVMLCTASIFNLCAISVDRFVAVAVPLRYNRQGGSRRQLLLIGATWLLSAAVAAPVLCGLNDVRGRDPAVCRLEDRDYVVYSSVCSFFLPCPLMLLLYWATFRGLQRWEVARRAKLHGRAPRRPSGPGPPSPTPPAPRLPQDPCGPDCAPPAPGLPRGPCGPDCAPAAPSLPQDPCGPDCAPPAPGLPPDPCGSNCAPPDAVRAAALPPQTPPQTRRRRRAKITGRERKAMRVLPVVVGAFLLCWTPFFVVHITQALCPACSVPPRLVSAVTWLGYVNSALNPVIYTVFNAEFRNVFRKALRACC

[14] = target: Neuronal acetylcholine receptor; alpha3/beta4 (Rattus norvegicus, UniProt P04757+P12392); experiment: Displacement of [3H] epibatidine from rat alpha3beta4 nAChR by beta scintillation counting; assay type: protein-complex assay
Neuronal acetylcholine receptor; alpha3/beta4, sequence (P04757 whole entry): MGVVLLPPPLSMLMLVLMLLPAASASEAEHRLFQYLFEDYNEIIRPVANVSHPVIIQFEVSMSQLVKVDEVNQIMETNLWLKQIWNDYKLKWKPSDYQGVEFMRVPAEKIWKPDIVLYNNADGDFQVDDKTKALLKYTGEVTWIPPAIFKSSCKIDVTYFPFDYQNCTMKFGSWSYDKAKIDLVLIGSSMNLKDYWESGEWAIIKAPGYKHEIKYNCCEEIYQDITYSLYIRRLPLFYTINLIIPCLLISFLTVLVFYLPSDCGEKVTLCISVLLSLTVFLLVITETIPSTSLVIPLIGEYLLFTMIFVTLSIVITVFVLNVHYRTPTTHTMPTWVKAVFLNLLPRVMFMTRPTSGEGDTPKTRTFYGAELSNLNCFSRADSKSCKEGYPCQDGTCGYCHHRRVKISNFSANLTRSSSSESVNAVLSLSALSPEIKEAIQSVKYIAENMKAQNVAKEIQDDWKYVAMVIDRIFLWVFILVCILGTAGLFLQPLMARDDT
Neuronal acetylcholine receptor; alpha3/beta4, sequence (P12392 whole entry): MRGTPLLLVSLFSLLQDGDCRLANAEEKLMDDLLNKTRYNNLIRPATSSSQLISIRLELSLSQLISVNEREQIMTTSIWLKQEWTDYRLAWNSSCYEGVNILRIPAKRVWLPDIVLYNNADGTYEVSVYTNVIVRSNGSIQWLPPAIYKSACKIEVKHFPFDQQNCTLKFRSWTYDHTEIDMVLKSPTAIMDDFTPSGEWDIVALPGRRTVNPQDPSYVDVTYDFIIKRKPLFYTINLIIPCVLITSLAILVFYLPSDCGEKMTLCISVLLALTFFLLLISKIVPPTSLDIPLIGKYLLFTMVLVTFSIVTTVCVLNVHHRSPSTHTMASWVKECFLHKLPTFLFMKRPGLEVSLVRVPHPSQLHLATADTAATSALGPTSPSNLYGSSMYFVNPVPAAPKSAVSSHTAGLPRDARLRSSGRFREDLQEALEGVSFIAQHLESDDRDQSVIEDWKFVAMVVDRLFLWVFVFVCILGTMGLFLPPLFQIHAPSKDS

[15] = target: D(3) dopamine receptor (Homo sapiens) (UniProt P35462); experiment: Displacement of [3H]N-methylspiperone from D3 at 10 uM
D(3) dopamine receptor (Homo sapiens), sequence (P35462 whole entry): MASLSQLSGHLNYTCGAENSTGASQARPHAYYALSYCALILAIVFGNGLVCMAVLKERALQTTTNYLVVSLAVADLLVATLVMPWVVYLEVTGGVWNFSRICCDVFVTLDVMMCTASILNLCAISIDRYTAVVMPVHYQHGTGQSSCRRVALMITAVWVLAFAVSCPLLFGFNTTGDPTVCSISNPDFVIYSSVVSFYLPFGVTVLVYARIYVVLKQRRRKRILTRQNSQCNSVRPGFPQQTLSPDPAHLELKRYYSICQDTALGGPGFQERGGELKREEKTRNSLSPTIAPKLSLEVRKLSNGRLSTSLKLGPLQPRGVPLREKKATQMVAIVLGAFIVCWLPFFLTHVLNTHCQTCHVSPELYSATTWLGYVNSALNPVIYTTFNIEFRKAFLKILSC

[16] = target: D(1A) dopamine receptor (Homo sapiens) (UniProt P21728); experiment: Displacement of [3H][…] from D1 at 10 uM
D(1A) dopamine receptor (Homo sapiens), sequence (P21728 whole entry): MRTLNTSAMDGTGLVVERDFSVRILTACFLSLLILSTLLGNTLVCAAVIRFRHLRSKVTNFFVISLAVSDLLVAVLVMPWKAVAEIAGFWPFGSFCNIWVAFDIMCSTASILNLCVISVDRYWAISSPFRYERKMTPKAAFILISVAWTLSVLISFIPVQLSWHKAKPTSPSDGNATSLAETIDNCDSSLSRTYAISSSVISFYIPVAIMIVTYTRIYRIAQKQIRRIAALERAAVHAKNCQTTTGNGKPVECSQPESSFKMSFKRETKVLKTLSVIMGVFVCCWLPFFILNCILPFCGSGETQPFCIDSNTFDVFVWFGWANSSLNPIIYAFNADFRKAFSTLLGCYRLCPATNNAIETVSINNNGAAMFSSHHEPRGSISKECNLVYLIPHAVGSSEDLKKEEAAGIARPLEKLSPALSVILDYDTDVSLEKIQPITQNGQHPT

[17] = target: Neuronal acetylcholine receptors; alpha-3/beta-4, alpha-5, beta-2 (Homo sapiens) (UniProt P17787+P30926+P32297+P30532); experiment: Agonist activity at alpha3beta4alpha5beta2 in human SH-SY5Y cells at 10 uM by 86Rb+ flux assay; assay type: functional, cell-based
Outline: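 Human neuroblastoma SH-SY5Y cells endogenously express α3β4* nAChRs (α3, β4, probably α5, sometimes β2); their α7 receptors give no signal under these conditions. Cells were kept at low passage (1−26 from frozen stocks). Function was read as 86Rb+ efflux, with agonist and antagonist modes tested up to 10 μM.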

[18] = target: T1, Neuronal acetylcholine receptor; alpha4/beta2; experiment: Agonist activity at human high sensitive and low sensitive alpha4beta2 nAChR expressed in SH-EP1 cells assessed as 86Rb+ ion efflux by flip-plate technique relative to sazetidine-A; assay type: functional, cell-based
Outline: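 SH-EP1-hα4β2 cells (stably transfected human α4 and β2, low passage 1−26) express mixed high- and low-sensitivity α4β2-nAChRs. Efficacy was measured by 86Rb+ flux on this mixed population. High-sensitivity efficacy was extrapolated by defining a reference agonist as 100% full agonist at the HS receptor.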

[19] = target: 5-hydroxytryptamine receptor 6 (Homo sapiens) (UniProt P50406); experiment: Displacement of [3H]LSD from 5-HT6 at 10 uM
5-hydroxytryptamine receptor 6 (Homo sapiens), sequence (P50406 whole entry): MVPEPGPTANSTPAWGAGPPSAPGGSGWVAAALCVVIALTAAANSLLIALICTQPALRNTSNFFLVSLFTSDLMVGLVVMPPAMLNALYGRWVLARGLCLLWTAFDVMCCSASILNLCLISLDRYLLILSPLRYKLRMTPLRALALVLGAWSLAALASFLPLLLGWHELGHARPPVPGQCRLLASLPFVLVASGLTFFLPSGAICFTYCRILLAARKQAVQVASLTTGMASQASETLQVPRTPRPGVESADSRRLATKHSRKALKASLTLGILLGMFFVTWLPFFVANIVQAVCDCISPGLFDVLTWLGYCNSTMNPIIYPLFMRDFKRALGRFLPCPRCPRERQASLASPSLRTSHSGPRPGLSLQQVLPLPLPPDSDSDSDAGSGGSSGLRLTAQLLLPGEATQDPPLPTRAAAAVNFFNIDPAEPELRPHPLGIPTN

SMILES	Efficacy [1]	inhibition [2]	inhibition [3]	Activity [4]	Ki [5]	inhibition [6]	inhibition [7]	inhibition (INH) (Cytochrome P450 2D6)	EC50 [8]	inhibition [9]	inhibition [10]	inhibition [11]	inhibition (INH) [12]	inhibition [13]	Ki [14]	inhibition [15]	inhibition [16]	Activity [17]	Efficacy [18]	inhibition [19]
CNC(=O)OCC[C@H]1C[C@@H]1c1cncc(OC[C@@H]2CCN2)c1	85%	-1.1%	30.5%	inactive	1890 nM	12.4%	37.3%	<= 25%	15.7 nM	63%	-8.2%	-1.5%	<= 25%	17%	> 10000 nM	12.3%	2.1%	inactive	17%	-6.4%
COCC[C@H]1C[C@@H]1c1cncc(OC[C@@H]2CCN2)c1	71%	2%	-4.8%	inactive	236 nM	16.4%	-5.6%	<= 25%	17.5 nM	21.7%	13.4%	19.1%	<= 25%	15.8%	> 10000 nM	84.5%	90.3%	inactive	6%	1.4%
OCC[C@H]1C[C@@H]1c1cncc(OC[C@@H]2CCN2)c1	63%	-2.5%	41.4%	inactive	249 nM	9.9%	0.4%	<= 25%	10.2 nM	43.7%	6.7%	25.6%	<= 25%	8.3%	6520 nM	66.2%	51.2%	inactive	21%	-7.1%
